Assay results as given in ChEMBL document CHEMBL3112446, “Discovery and optimization of a new class of pyruvate kinase inhibitors as potential therapeutics for the treatment of methicillin-resistant Staphylococcus aureus infections” (Bioorg Med Chem, 2014).
Converted amounts (≈) assume the structure as drawn. The source made the active and inactive calls. No cut-off for these calls is given here.

Legend:
HEK293 [1] = assay: Cytotoxicity against HEK293 cells assessed as cell viability at 1 ug/ml; assay type: cell-based; details: human
[2] = Inhibition of methicillin-resistant Staphylococcus aureus pyruvate kinase; details: read-out: IC50
How it was run: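 His-tagged MRSA PK. Compounds diluted in 100% DMSO. IC50 calculated from a triplicate 15-point titration.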

HEK293 [3] = assay: Cytotoxicity against HEK293 cells assessed as cell viability at 10 ug/ml; assay type: cell-based; details: human
HEK293 [4] = assay: Cytotoxicity against HEK293 cells assessed as cell viability at 100 ug/ml; assay type: cell-based; details: human
Staphylococcus aureus [5] = assay: Antibacterial activity against Staphylococcus aureus ATCC 29213 by two fold serial dilution method; assay type: functional
[6] = molecular target: Pyruvate kinase PKLR (Homo sapiens) (UniProt P30613); assay: Inhibition human pyruvate kinase R at 10 uM
Chain of Pyruvate kinase PKLR (Homo sapiens) (P30613 whole entry, looked up, canonical isoform): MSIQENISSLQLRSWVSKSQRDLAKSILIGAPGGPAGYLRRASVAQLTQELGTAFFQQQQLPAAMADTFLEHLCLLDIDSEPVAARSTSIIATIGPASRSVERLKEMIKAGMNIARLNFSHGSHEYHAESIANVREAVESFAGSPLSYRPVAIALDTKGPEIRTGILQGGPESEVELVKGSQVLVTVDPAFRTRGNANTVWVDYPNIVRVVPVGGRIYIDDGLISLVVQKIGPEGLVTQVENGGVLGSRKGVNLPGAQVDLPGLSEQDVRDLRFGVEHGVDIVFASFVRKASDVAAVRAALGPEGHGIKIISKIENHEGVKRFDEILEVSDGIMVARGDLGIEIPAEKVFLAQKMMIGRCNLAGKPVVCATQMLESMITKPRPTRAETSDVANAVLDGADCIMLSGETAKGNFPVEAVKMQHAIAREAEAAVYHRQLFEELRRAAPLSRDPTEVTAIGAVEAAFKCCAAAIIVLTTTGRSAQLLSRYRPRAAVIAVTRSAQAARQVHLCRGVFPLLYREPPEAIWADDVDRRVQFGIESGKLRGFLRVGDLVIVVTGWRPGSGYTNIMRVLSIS
How it was run: (§1)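 His-tagged recombinant human PK isoforms were used. Compounds were diluted in 100% DMSO and tested at 10 µM, the highest concentration tested. Values are percent inhibition of enzymatic activity.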

Staphylococcus aureus [7] = assay: Ratio of MIC90 for Staphylococcus aureus ATCC 29213 in presence of efflux inhibitor verapamil to MIC90 for Staphylococcus aureus ATCC 29213 in absence of efflux inhibitor verapamil; assay type: functional
How it was run: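 S. aureus ATCC 29213 broth microdilution in 96-well format, run in parallel in CAMHB with and without verapamil (200 mg/L, sub-inhibitory). Compounds were twofold serially diluted in DMSO and added to ~2.5 × 10^5 CFU/ml. Plates were incubated 18–24 h at 37 °C and read at OD600, with inhibitor-only wells subtracted as background. MIC is the lowest concentration giving complete growth inhibition versus compound-free wells, in duplicate or triplicate. The ratio compares the MIC with verapamil to the MIC without.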

[8] = molecular target: Pyruvate kinase PKLR (Homo sapiens) (UniProt P30613); assay: Inhibition human pyruvate kinase L at 10 uM; how it was run: as §1
[9] = molecular target: Pyruvate kinase PKM (Homo sapiens) (UniProt P14618); assay: Inhibition human pyruvate kinase M1 at 10 uM; how it was run: as §1
Chain of Pyruvate kinase PKM (Homo sapiens) (P14618 2-531 limits assumed): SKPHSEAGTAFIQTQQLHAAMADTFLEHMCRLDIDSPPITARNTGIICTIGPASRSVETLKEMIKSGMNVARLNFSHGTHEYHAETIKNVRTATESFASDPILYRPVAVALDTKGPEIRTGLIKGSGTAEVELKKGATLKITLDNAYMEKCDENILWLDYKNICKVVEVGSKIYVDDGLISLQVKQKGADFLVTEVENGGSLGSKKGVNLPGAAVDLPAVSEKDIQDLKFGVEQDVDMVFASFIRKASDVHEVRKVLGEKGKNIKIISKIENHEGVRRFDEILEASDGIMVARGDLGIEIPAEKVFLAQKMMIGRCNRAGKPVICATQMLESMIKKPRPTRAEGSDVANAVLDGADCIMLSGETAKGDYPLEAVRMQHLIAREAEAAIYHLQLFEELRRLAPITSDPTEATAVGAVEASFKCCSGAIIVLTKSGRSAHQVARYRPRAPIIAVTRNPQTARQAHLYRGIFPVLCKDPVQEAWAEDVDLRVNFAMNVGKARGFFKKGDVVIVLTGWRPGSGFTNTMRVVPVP

[10] = molecular target: Pyruvate kinase PKM (Homo sapiens) (UniProt P14618); assay: Inhibition human pyruvate kinase M2 at 10 uM; how it was run: as §1
Staphylococcus aureus [11] = assay: Inhibition of methicillin-resistant Staphylococcus aureus pyruvate kinase at 10 uM
How it was run: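 His-tagged MRSA PK. Compounds diluted in 100% DMSO. Percent inhibition reported at the highest concentration tested, 10 µM.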

Staphylococcus aureus [12] = assay: Antibacterial activity against Staphylococcus aureus ATCC 29213 by two fold serial dilution method in presence of efflux inhibitor verapamil; assay type: functional
How it was run: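 S. aureus ATCC29213, 96-well twofold broth microdilution in CAMHB with verapamil 200 mg/L (sub-inhibitory) versus plain CAMHB. Incubated 18–24 h at 37 °C, OD600 read, compound-plus-medium background subtracted. MIC is the lowest concentration giving complete growth inhibition relative to compound-free wells.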

Staphylococcus aureus [13] = assay: Inhibition of methicillin-resistant Staphylococcus aureus pyruvate kinase at 1 uM
Staphylococcus aureus [14] = assay: Antibacterial activity against methicillin-resistant Staphylococcus aureus MW2 by two fold serial dilution method; assay type: functional
Staphylococcus aureus [15] = assay: Bacteriostatic activity against Staphylococcus aureus harboring LAC Dpyk::ErmR mutant in Brain-Heart infusion broth medium at 1.6 uM after 8 to 24 hrs; assay type: functional, organism-based
How it was run: (§2)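 S. aureus LAC pyk::ErmR (pyk replaced by an ErmR cassette) and WT overnight cultures were washed twice in PBS and diluted to OD600 0.1 (~2.5 × 10^7 cfu/ml). Media were pre-warmed (37 °C) BHI or TSB without glucose plus 1% sodium pyruvate (TSB-G+P), ±1.6 µM inhibitor. Cultures grew at 37 °C, 250 rpm. Viable counts were taken by dilution plating on glucose-free TSA plus 1% pyruvate at 0, 8 and 24 h.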

Staphylococcus aureus [16] = assay: Bacteriostatic activity against wild type Staphylococcus aureus at 1.6 uM after 8 to 24 hrs; assay type: functional, organism-based
How it was run: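 Washed overnight cultures were diluted to OD600 = 0.1 (~2.5 × 10^7 cfu/ml) in pre-warmed medium, either BHI or glucose-free TSB with 1% sodium pyruvate, ±1.6 µM compound. Grown at 37 °C with shaking at 250 rpm. Viable counts by dilution plating on glucose-free TSA with 1% pyruvate at 0, 8 and 24 h.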

Staphylococcus aureus [17] = assay: Bacteriostatic activity against Staphylococcus aureus harboring LAC Dpyk::ErmR mutant in TSB-G+P medium at 1.6 uM after 8 to 24 hrs; assay type: functional, organism-based; how it was run: as §2
Staphylococcus aureus [18] = assay: Bactericidal activity against Staphylococcus aureus harboring LAC Dpyk::ErmR mutant at 1.6 uM after 8 to 24 hrs; assay type: functional, organism-based; how it was run: as §2
Staphylococcus aureus [19] = assay: Antibacterial activity against Staphylococcus aureus MRSA252; assay type: functional
Staphylococcus aureus [20] = assay: Antibacterial activity against Staphylococcus aureus […]; assay type: functional

Row | Structure (SMILES) | Cell viability (HEK293 [1]) [%] | IC50 [2] [nM] | Cell viability (HEK293 [3]) [%] | Cell viability (HEK293 [4]) [%] | MIC>98 (Staphylococcus aureus [5]) [µg/mL] | inhibition [6] [%] | inhibition [8] [%] | inhibition [9] [%] | inhibition [10] [%] | inhibition (Staphylococcus aureus [11]) [%] | also measured
1 | COCn1c(-c2cc3ccc(Br)cc3[nH]2)cc2cc(Br)ccc21 | 123 | 1.9 | 102 | 73 | >64 |  |  |  |  |  | 
2 | Brc1cc2cc(-c3cc4cc(Br)c(Br)cc4[nH]3)[nH]c2cc1Br |  | 2 |  |  |  | 20.7 | 8.2 | 11.1 | 2.3 | 97.6 | Ratio (Staphylococcus aureus [7]): 4; MIC (Staphylococcus aureus [12]): 16 µg/mL
3 | Brc1ccc2cc(-c3ccc(-c4cc5ccc(Br)cc5[nH]4)cc3)[nH]c2c1 |  |  |  |  | >64 |  |  |  |  |  | inhibition (Staphylococcus aureus [13]): 54%
4 | Brc1ccc2[nH]c(-c3cc4ccc(Br)cc4[nH]3)cc2c1 |  | 2.2 |  |  |  | 13.6 | 6.1 | 6.9 | 8.7 | 97.8 | MIC (Staphylococcus aureus [14]): 0.5 µg/mL (≈ 1.28 µM)
5 | O=[N+]([O-])c1cc(-c2cc3ccccc3[nH]2)ccc1-c1cc2ccc(Br)cc2[nH]1 |  | 1.8 |  |  | 2 (≈ 4.63 µM) | 0 | -8.9 | 9.5 | 6.8 | 86.2 | 
6 | Clc1ccc2[nH]c(-c3cc4ccc(Br)cc4[nH]3)cc2c1 |  | 2 |  |  |  |  |  |  |  |  | Activity (Staphylococcus aureus [15]): Active; Activity (Staphylococcus aureus [16]): Active; Activity (Staphylococcus aureus [17]): inactive; MIC (Staphylococcus aureus [12]): 0.5 µg/mL; MIC (Staphylococcus aureus [14]): 0.5 µg/mL (≈ 1.45 µM); Activity (Staphylococcus aureus [18]): inactive
7 | Brc1ccc2[nH]c(C#Cc3cc4ccc(Br)cc4[nH]3)cc2c1 |  | 4.7 |  |  | 16 (≈ 38.6 µM) | 27.8 | 14 | 19.5 | 8.7 | 86.3 | 
8 | Brc1ccc2cc(/C=C/c3cc4ccccc4[nH]3)[nH]c2c1 | 107 | 4.5 | 114 | 115 | >64 | 23.8 | 12.9 | 16.1 | -0.9 | 93.4 | 
9 | Fc1ccc2[nH]c(-c3cc4ccc(Br)cc4[nH]3)cc2c1 |  | 2.8 |  |  |  |  |  |  |  |  | MIC (Staphylococcus aureus [14]): 0.5 µg/mL (≈ 1.52 µM)
10 | COc1ccc2[nH]c(-c3cc4ccc(Br)cc4[nH]3)cc2c1 | 107 | 2.5 | 88 | 72 | >64 |  |  |  |  |  | 
11 | CN1CCN(CCn2c(-c3cc4ccc(Br)cc4[nH]3)cc3cc(Br)ccc32)CC1 |  | 2 |  |  | 4 (≈ 7.75 µM) | 26.1 | 16.8 | 3.2 | 1.7 | 100 | 
12 | Brc1ccc2cc(-c3cc4ccc(Br)cc4[nH]3)[nH]c2c1 | 103 | 7 | 106 | 118 |  | 18.3 | 7.9 | 10.3 | 0.1 | 84.9 | Ratio (Staphylococcus aureus [7]): 32; MIC (Staphylococcus aureus [12]): 0.5 µg/mL
13 | Brc1ccc2cc(CCc3cc4ccc(Br)cc4[nH]3)[nH]c2c1 | 104 | 6.5 | 92 | 85 | >64 | 24.1 | 9.7 | 9.9 | 1.3 | 93.4 | 
14 | Brc1ccc2cc(-c3ccc(-c4cc5ccc(Br)cc5[nH]4)s3)[nH]c2c1 |  |  |  |  | >64 |  |  |  |  |  | inhibition (Staphylococcus aureus [13]): 28%
15 | Brc1ccc2[nH]c(-c3cc4ccccc4s3)cc2c1 |  |  |  |  | >64 |  |  |  |  |  | inhibition (Staphylococcus aureus [13]): 42%
16 | OCCn1c(-c2cc3ccc(Br)cc3[nH]2)cc2cc(Br)ccc21 |  | 1.3 |  |  | 2 (≈ 4.61 µM) | 25.2 | 6.8 | 14.6 | 12.1 | 101 | 
17 | O=C1NC[C@@H](c2c[nH]c3cc(Br)ccc23)N[C@H]1c1c[nH]c2cc(Br)ccc12 (relative stereo) [CIS-3,4-DIHYDROHAMACANTHIN B] |  | 16 |  |  |  |  |  |  |  |  | MIC (Staphylococcus aureus [19]): 12.5 µg/mL (≈ 25.6 µM); MIC (Staphylococcus aureus [20]): 12.5 µg/mL (≈ 25.6 µM)
18 | Brc1ccc2cc(-c3cc4cc(Br)c(Br)cc4[nH]3)[nH]c2c1 | 102 | 1.5 | 71 | 63 | 0.5 (≈ 1.07 µM) | 33.4 | 23.7 | 8.6 | 15.8 | 94.1 | 
